Measurements from different studies.
Compare with care: the assays were run in different laboratories.
MDH2: Malate dehydrogenase, mitochondrial (MDH2, Sus scrofa, UniProt P00346)

SMILES | target | assay | conditions | endpoint | result
Cc1cnc(-c2ccc(-c3ccc(NC(=O)Nc4c(F)cc(F)cc4F)cc3F)c3c2C(=O)NC3)[nH]1 | NT-3 growth factor receptor (NTRK3, Homo sapiens, UniProt Q16288) | binding, competition with immobilised ligand | – | Kd | 0.0009 µM
O=S(=O)(Nc1ccc(-c2nc3cc(NS(=O)(=O)c4cccc5ccccc45)ccc3o2)cc1)c1cccc2ccccc12 | MDH2 | enzyme activity, inhibitor | – | IC50 | > 62.5 µM
CCCCCCCCCCCCCCCC(=O)OC[C@H](COP(=O)(O)OC1[C@H](O)[C@H](O)C(OP(=O)(O)O)[C@H](O)[C@H]1O)OC(=O)CCCCCCCCCCCCCCC (stereo partly drawn) | Proto-oncogene tyrosine-protein kinase Src (SRC, Homo sapiens, UniProt P12931) | binding, fluorescence | – | Kd | 25.7 µM
Cc1cc2nc3c(=O)[nH]c(=O)nc-3n(C[C@H](O)[C@H](O)[C@H](O)COP(=O)(O)OP(=O)(O)OC[C@H]3O[C@@H](n4cnc5c(N)ncnc54)[C@H](O)[C@@H]3O)c2cc1C | Protein argonaute-2 (AGO2, Homo sapiens, UniProt Q9UKV8) | binding | lysate | Kd | 0.021 µM
CC(C)(C)n1nc(-c2ccc3nc(OC4CC4)ccc3c2)c(C(N)=O)c1N | RAC-alpha serine/threonine-protein kinase (AKT1, Homo sapiens, UniProt P31749) | cell-free assay | – | IC50 | > 10 µM
COc1ccc(S(=O)(=O)Nc2ccc3oc(-c4ccc(NS(=O)(=O)c5cc(Br)ccc5OC)cc4)nc3c2)cc1 | MDH2 | enzyme activity, inhibitor | – | IC50 | > 62.5 µM
CC(=O)N[C@@H](Cc1ccccc1)C(=O)N1CCC[C@H]1C(=O)N1CCC[C@H]1C(=O)N1CCC[C@H]1C(=O)N1CCC[C@H]1C(=O)O | Protein enabled homolog (ENAH, UniProt Q8N8S7) | binding, fluorescence | – | Kd | 500 µM
CNC(=O)c1cc2c(Oc3ccc(NC(=O)C4(C(=O)Nc5ccc(F)cc5)CC4)cc3)ccnc2cc1OC | Ephrin type-A receptor 2 (EPHA2, Homo sapiens, UniProt P29317) | enzyme activity, inhibitor, radiometric | – | IC50 | 0.054 µM
CCCN1CCN(c2ccc(-c3cncc(Cl)c3N3CCC4(CCNC4=O)CC3)cc2)CC1 | Serine/threonine-protein kinase D2 (PRKD2, Homo sapiens, UniProt Q9BZL6) | cell-free assay | lysate | Kd | 20 µM
CC(C)C[C@H](NC(=O)[C@H](CCCNC(=N)N)NC(=O)[C@H](C)N)C(=O)N[C@@H](Cc1ccc(O)cc1)C(=O)N[C@@H](Cc1ccc(O)cc1)C(=O)N[C@@H](Cc1ccccc1)C(=O)N[C@@H](Cc1c[nH]c2ccccc12)C(=O)N[C@@H](CC(=O)O)C(=O)N[C@H](C(=O)O)[C@@H](C)O | DNA dC->dU-editing enzyme APOBEC-3G (APOBEC3G, Homo sapiens, UniProt Q9HC16) | enzyme activity, inhibitor | – | Ki | ~7.8 µM
[O-][n+]1cccc(CCOc2ccc(Cl)c3ccccc23)c1 | G-protein coupled receptor 84 (Gpr84, Mus musculus, UniProt Q8CIM5) | cAMP, agonist | – | EC50 | 0.011 µM
O=C(/C=C/c1ccc(-n2ccnc2)cc1)N1CCN(C(=O)c2ccco2)CC1 | Protein ENL, YEATS (MLLT1, Homo sapiens, UniProt Q03111) | binding, BLI | – | Kd | 14 µM
CO[C@@H]1O[C@@H](C)[C@@H](O)[C@@H](O)[C@@H]1O | fleA (Aspergillus fumigatus, UniProt Q4WW81) | binding, ITC | – | Kd | 76.4 µM
O=C(Nc1ccc(Sc2nc3ccccc3s2)cc1)c1cccc(Br)c1O | MDH2 | enzyme activity, inhibitor | – | IC50 | > 62.5 µM
CC(=O)N[C@@H](CCCNC(=N)N)C(=O)NCCOCCOCC(=O)N[C@H](CC(=O)O)C(=O)N1CCC[C@H]1B(O)O | Dipeptidyl peptidase 4 (DPP4, Homo sapiens, UniProt P27487) | enzyme activity, inhibitor, fluorescence | – | Ki | 7.13 µM
